The text below walks through data of ChEMBL document CHEMBL1125243, “Design of potent oxytocin antagonists featuring D-tryptophan at position 2” (J Med Chem, 1991).

Molecules are shown by their SMILES. Numbered stars: 1 amine (or outer) side, 2 acyl side, 3 side chain; on linkers, the order of the positions; unused ones are H or OH. Bridge positions count the residues as written; N and C are the ends. Square brackets hold non-standard residues; d marks the D form. Peptide text beside a SMILES is read from it. X1 = O=C(CC1(S[*:2])CCCCC1)[*:1]

For the first assay, the species on record is Rattus norvegicus. Description: Effective dose (antagonist) that reduces the response to an agonist (oxytocin) by one-half. The assay is classed as functional.
Settings: not given
The essentials: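 Isolated estrous rat uterus in Van Dyke-Hastings solution with 0.5 mM Mg²⁺; OT-evoked isometric contractions quantified as integrated peak area. Effective dose taken as molar antagonist concentration halving the agonist response; at least four separate assays.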
As for `CC[C@H](C)[C@@H]1NC(=O)[C@H](Cc2ccc(Cl)cc2)NC(=O)[C@@H](Cc2c[nH]c3ccccc23)NC(=O)CC2(CCCCC2)SSC[C@@H](C(=O)N2CCC[C@H]2C(=O)N[C@@H](CCCN=C(N)N)C(=O)NCC(N)=O)NC(=O)[C@H](CC(N)=O)NC1=O` [listing 1 of 2 here], the ED50 turned out to be 40.2 nM.

The compound `CC[C@H](C)[C@@H]1NC(=O)[C@@H](Cc2c[nH]c3ccccc23)NC(=O)CC2(CCCCC2)SSC[C@@H](C(=O)N2CCC[C@H]2C(=O)N[C@@H](CCCN=C(N)N)C(=O)NCC(N)=O)NC(=O)[C@H](CC(N)=O)NC(=O)[C@H](C(C)C)NC1=O` [listing 1 of 2 here] had an ED50 of 26.9 nM.

Consider `CC[C@H](C)[C@@H]1NC(=O)[C@H](Cc2ccccc2)NC(=O)[C@@H](Cc2ccccc2)NC(=O)CC2(CCCCC2)SSC[C@@H](C(=O)N2CCC[C@H]2C(=O)N[C@@H](CCCN=C(N)N)C(=O)NCC(N)=O)NC(=O)[C@H](CC(N)=O)NC1=O` ([dF]FINCPRG-NH2; linker N-5 via X1) [listing 1 of 2 here], for which the ED50 turned out to be 46.6 nM.

`CC[C@H](C)[C@@H]1NC(=O)[C@@H](Cc2c[nH]c3ccccc23)NC(=O)CC2(CCCCC2)SSC[C@@H](C(=O)N2CCC[C@H]2C(=O)N[C@@H](CCCN=C(N)N)C(=O)NCC(N)=O)NC(=O)[C@H](CC(N)=O)NC(=O)[C@H]([C@@H](C)O)NC1=O` [listing 1 of 2 here] gave an ED50 of 46.8 nM.

`CCNC(=O)CNC(=O)[C@H](CCCN=C(N)N)NC(=O)[C@@H]1CCCN1C(=O)[C@@H]1CSSC2(CCCCC2)CC(=O)N[C@H](Cc2c[nH]c3ccccc23)C(=O)N[C@@H](Cc2ccccc2)C(=O)N[C@@H](CCC(N)=O)C(=O)N[C@@H](CC(N)=O)C(=O)N1` [listing 1 of 2 here] yielded an ED50 of 32.9 nM.

`CC[C@H](C)[C@@H]1NC(=O)[C@H]([C@@H](C)CC)NC(=O)[C@@H](Cc2c[nH]c3ccccc23)NC(=O)CC2(CCCCC2)SSC[C@@H](C(=O)N2CCC[C@H]2C(=O)N[C@@H](CCCN=C(N)N)C(=O)NCC(N)=O)NC(=O)[C@H](CC(N)=O)NC1=O` [listing 1 of 2 here] came in with an ED50 of 35.3 nM.

As for `CC[C@H](C)[C@@H]1NC(=O)[C@H](Cc2ccccc2)NC(=O)[C@@H](Cc2c[nH]c3ccccc23)NC(=O)CC2(CCCCC2)SSC[C@@H](C(=O)N2CC=C[C@H]2C(=O)N[C@@H](CCCN=C(N)N)C(=O)NCC(N)=O)NC(=O)[C@H](CC(N)=O)NC1=O` [listing 1 of 2 here], the ED50 stood at 38.6 nM.

Compound `CC[C@H](C)[C@@H]1NC(=O)[C@H](Cc2ccccc2)NC(=O)[C@@H](Cc2c[nH]c3ccccc23)NC(=O)CC2(CCCCC2)SSC[C@@H](C(=O)N2CCC[C@H]2C(=O)N[C@@H](CCCN=C(N)N)C(=O)NCC(N)=O)NC(=O)[C@H](CC(N)=O)NC1=O` [listing 1 of 2 here] came in with an ED50 of 30.9 nM.

As for `NC(=O)CC[C@@H]1NC(=O)[C@H](Cc2ccccc2)NC(=O)[C@@H](Cc2c[nH]c3ccccc23)NC(=O)CC2(CCCCC2)SSC[C@@H](C(=O)N2CCC[C@H]2C(=O)N[C@@H](CCCN=C(N)N)C(=O)NCC(N)=O)NC(=O)[C@H](CC(N)=O)NC1=O` [listing 1 of 2 here], the ED50 was 27 nM.

A further assay is filed under the species Rattus norvegicus. Description: Antidiuretic action in water-loaded rats under ethanol anesthesia. Type of assay: functional, organism-based. Particulars: Urine, read-out: pA2 (converted). The essentials:
(§1)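 Antagonism tested in vivo in water-loaded rats under ethanol anesthesia, with ADH as the agonist standard. The effective dose is the antagonist amount that halves the response to agonist. An in vivo pA₂ was estimated by dividing the effective dose by an assumed volume of distribution of 67 mL/kg. Values reported as mean ± SE.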
As to `CC[C@H](C)[C@@H]1NC(=O)[C@H](Cc2ccccc2)NC(=O)[C@@H](Cc2ccccc2)NC(=O)CC2(CCCCC2)SSC[C@@H](C(=O)N2CCC[C@H]2C(=O)N[C@@H](CCCN=C(N)N)C(=O)NCC(N)=O)NC(=O)[C@H](CC(N)=O)NC1=O` ([dF]FINCPRG-NH2; linker N-5 via X1) [listing 2 of 2 here], the Kb is 8.13 nM.

`CC[C@H](C)[C@@H]1NC(=O)[C@@H](Cc2c[nH]c3ccccc23)NC(=O)CC2(CCCCC2)SSC[C@@H](C(=O)N2CCC[C@H]2C(=O)N[C@@H](CCCN=C(N)N)C(=O)NCC(N)=O)NC(=O)[C@H](CC(N)=O)NC(=O)[C@H](CCC(N)=O)NC1=O` ([dW]IQNCPRG-NH2; linker N-5 via X1) [listing 1 of 2 here]: the Kb was more than 1380 nM.

Consider `CC[C@H](C)[C@@H]1NC(=O)[C@H](Cc2ccccc2)NC(=O)[C@@H](Cc2c[nH]c3ccccc23)NC(=O)CC2(CCCCC2)SSC[C@@H](C(=O)N2CCC[C@H]2C(=O)N[C@@H](CCCN=C(N)N)C(=O)NCC(N)=O)NC(=O)[C@H](CC(N)=O)NC1=O` [listing 2 of 2 here], for which the Kb was 7.94 nM.

Another assay is filed under the species Rattus norvegicus. Description: Antidiuretic potency was evaluated and expressed as effective dose.
Settings: not given
The assay is classed as functional, Urine. The essentials: as §1
Regarding `CC[C@H](C)[C@@H]1NC(=O)[C@@H](Cc2c[nH]c3ccccc23)NC(=O)CC2(CCCCC2)SSC[C@@H](C(=O)N2CCC[C@H]2C(=O)N[C@@H](CCCN=C(N)N)C(=O)NCC(N)=O)NC(=O)[C@H](CC(N)=O)NC(=O)[C@H](CCC(N)=O)NC1=O` ([dW]IQNCPRG-NH2; linker N-5 via X1) [listing 2 of 2 here], the ED50 was less than 1680 nM.

As to `CC[C@H](C)[C@@H]1NC(=O)[C@H](Cc2ccccc2)NC(=O)[C@@H](Cc2ccccc2)NC(=O)CC2(CCCCC2)SSC[C@@H](C(=O)N2CCC[C@H]2C(=O)N[C@@H](CCCN=C(N)N)C(=O)NCC(N)=O)NC(=O)[C@H](CC(N)=O)NC1=O` ([dF]FINCPRG-NH2; linker N-5 via X1) [listing 1 of 2 here], the ED50 amounted to 0.87 M.

As to `CC[C@H](C)[C@@H]1NC(=O)[C@H](Cc2ccccc2)NC(=O)[C@@H](Cc2c[nH]c3ccccc23)NC(=O)CC2(CCCCC2)SSC[C@@H](C(=O)N2CCC[C@H]2C(=O)N[C@@H](CCCN=C(N)N)C(=O)NCC(N)=O)NC(=O)[C@H](CC(N)=O)NC1=O` [listing 1 of 2 here], the ED50 stood at 8.3 nM.

The next assay is filed under the species Rattus norvegicus. Description: Competitive antagonist action against oxytocin contractile action in rat uterus(in vitro). Type of assay: functional. Particulars: read-out: pA2 (converted). The essentials: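 Isolated uteri from rats in natural estrus, incubated in Van Dyke-Hastings solution with 0.5 mM Mg²⁺. Isometric contractions to synthetic OT recorded by force transducer; response quantified by integrating area under peaks. pA₂ determined by Schild method; at least four separate assays per antagonist.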
On to `NC(=O)CC[C@@H]1NC(=O)[C@H](Cc2ccccc2)NC(=O)[C@@H](Cc2c[nH]c3ccccc23)NC(=O)CC2(CCCCC2)SSC[C@@H](C(=O)N2CCC[C@H]2C(=O)N[C@@H](CCCN=C(N)N)C(=O)NCC(N)=O)NC(=O)[C@H](CC(N)=O)NC1=O` [listing 2 of 2 here], for which the Kb is 26.3 nM.

Regarding `CC[C@H](C)[C@@H]1NC(=O)[C@H](Cc2ccccc2)NC(=O)[C@@H](Cc2ccccc2)NC(=O)CC2(CCCCC2)SSC[C@@H](C(=O)N2CCC[C@H]2C(=O)N[C@@H](CCCN=C(N)N)C(=O)NCC(N)=O)NC(=O)[C@H](CC(N)=O)NC1=O` ([dF]FINCPRG-NH2; linker N-5 via X1) [listing 2 of 2 here], the Kb is 44.7 nM.

For the compound `CC[C@H](C)[C@@H]1NC(=O)[C@H](Cc2ccccc2)NC(=O)[C@@H](Cc2c[nH]c3ccccc23)NC(=O)CC2(CCCCC2)SSC[C@@H](C(=O)N2CC=C[C@H]2C(=O)N[C@@H](CCCN=C(N)N)C(=O)NCC(N)=O)NC(=O)[C@H](CC(N)=O)NC1=O` [listing 2 of 2 here], the Kb was 38 nM.

On to `CC[C@H](C)[C@@H]1NC(=O)[C@@H](Cc2c[nH]c3ccccc23)NC(=O)CC2(CCCCC2)SSC[C@@H](C(=O)N2CCC[C@H]2C(=O)N[C@@H](CCCN=C(N)N)C(=O)NCC(N)=O)NC(=O)[C@H](CC(N)=O)NC(=O)[C@H]([C@@H](C)O)NC1=O` [listing 2 of 2 here], for which the Kb was 33.1 nM.

Turning to `CC[C@H](C)[C@@H]1NC(=O)[C@H](Cc2ccccc2)NC(=O)[C@@H](Cc2c[nH]c3ccccc23)NC(=O)CC2(CCCCC2)SSC[C@@H](C(=O)N2CCC[C@H]2C(=O)N[C@@H](CCCN=C(N)N)C(=O)NCC(N)=O)NC(=O)[C@H](CC(N)=O)NC1=O` [listing 2 of 2 here], the Kb is 30.9 nM.

With `CC[C@H](C)[C@@H]1NC(=O)[C@H](Cc2ccc(Cl)cc2)NC(=O)[C@@H](Cc2c[nH]c3ccccc23)NC(=O)CC2(CCCCC2)SSC[C@@H](C(=O)N2CCC[C@H]2C(=O)N[C@@H](CCCN=C(N)N)C(=O)NCC(N)=O)NC(=O)[C@H](CC(N)=O)NC1=O` [listing 2 of 2 here], the Kb is 36.3 nM.

On to `CC[C@H](C)[C@@H]1NC(=O)[C@H]([C@@H](C)CC)NC(=O)[C@@H](Cc2c[nH]c3ccccc23)NC(=O)CC2(CCCCC2)SSC[C@@H](C(=O)N2CCC[C@H]2C(=O)N[C@@H](CCCN=C(N)N)C(=O)NCC(N)=O)NC(=O)[C@H](CC(N)=O)NC1=O` [listing 2 of 2 here], for which the Kb was 34.7 nM.

As for `CC[C@H](C)[C@@H]1NC(=O)[C@@H](Cc2c[nH]c3ccccc23)NC(=O)CC2(CCCCC2)SSC[C@@H](C(=O)N2CCC[C@H]2C(=O)N[C@@H](CCCN=C(N)N)C(=O)NCC(N)=O)NC(=O)[C@H](CC(N)=O)NC(=O)[C@H](C(C)C)NC1=O` [listing 2 of 2 here], the Kb is 26.3 nM.

With `CCNC(=O)CNC(=O)[C@H](CCCN=C(N)N)NC(=O)[C@@H]1CCCN1C(=O)[C@@H]1CSSC2(CCCCC2)CC(=O)N[C@H](Cc2c[nH]c3ccccc23)C(=O)N[C@@H](Cc2ccccc2)C(=O)N[C@@H](CCC(N)=O)C(=O)N[C@@H](CC(N)=O)C(=O)N1` [listing 2 of 2 here], the Kb is 32.4 nM.
